The values below come from PubChem BioAssay.

Assay [1] can be described thus: SK-BR-3 cell growth inhibitors, pilot screen, 24 h, human (AID 572;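 active = viability at or below 10% of carrier control in both of two separate runs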;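 note: compound exposure lasted between 18 and 24 h rather than exactly 24 h; 100% = carrier-treated control wells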). To be noted: SK-BR-3 viability, CellTiter-Glo luminescence, at 10 µM, stronger effect = lower value.
Assay [2] is described as follows: HUVEC growth inhibition – cell-based, human, primary screen (AID 575;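 active = viability at or below 30% in both replicate assays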;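 note: 100% = median of untreated cell wells with 0.1% DMSO on each plate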). To be noted: HUVEC proliferation, CellTiter-Glo luminescence, 72 h; at 10 µM; stronger effect = lower value. A digest of the protocol:
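Test system: HUVEC primary cells. Quantity: 1250 endothelial cells in each well. Dosing: single-point 10 µM, DMSO 0.1% final. Incubation: 72 h treatment at 37 °C. Measured by: CTG luminescence. Control set: DMSO cell controls and MePR drug controls. Plate: collagen-coated 384-well format.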
On the technique in general: ATP-based viability assays read luminescence as a measure of living cells.

The nature of assay [3]: growth inhibitors of H69AR lung tumor, primary screen, human, duplicate replicates (AID 580).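 Note: 100% = mean luminescence of untreated wells and 0% = no signal.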 To be noted: H69AR lung tumor cells viability, ATP luminescence, 72 h; at 10 µM; stronger effect = lower value.
The nature of assay [4]: reversal of MRP1-mediated doxorubicin resistance, pilot screen, H69AR cells, doxorubicin co-treatment (AID 601;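 active = viability loss from added drug above about 55%, and viability with drug at most 40%, in both replicates, limit read from the data, passing the limit was not always enough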). To be noted: CellTiter-Glo, 72 h, at 10 µM; for differential viability (reversal): stronger effect = higher value.
Assay [5] in a line: 384-well plate pilot, post-Golgi transport modulator project, inhibition of yeast transport mutant growth (AID 636; in the data active = inhibition above about 31%). To be noted: absorbance 615 nm, about 18 h, stronger effect = higher value.
Assay [6] can be described thus: growth suppression of yeast trafficking mutant, preliminary HTS, modulators of trafficking downstream of Golgi apparatus project, 1536-format plate, OD 615 nm (AID 637; in the data active = inhibition above about 30%). To be noted: yeast transport mutant growth, absorbance 615 nm, 18 h; stronger effect = higher value.
Setting [7] is: H69AR cells + 2 uM doxorubicin, measured here: viability with 2 uM doxorubicin, stronger effect = lower value.
Where [8] appears, read: H69AR cells, compound alone cytotoxicity.

Calls of active or inactive are those of the source.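 Rule for the calls, unless noted: active = viability at or under a set limit in both replicates, limit being median viability minus 3 SD (cut at about 48% in these data, passing the limit was not always enough); inconclusive = at or under the limit in just one replicate; inactive = at or above the limit in both replicates.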

As for `O=C(CSc1ccccc1C(=O)NCCCN1CCCC1=O)NCc1ccco1`, the viability (as a rule, a read-out of living cells in per cent, often relative to untreated cells) was 108% (inactive) in assay [1]; 102% (inactive) in assay [2]; 82.3% (inactive) in assay [3]; 80% in assay [4] (setting [7]); 82.3% in assay [4] (setting [8]). Also, the differential viability (reversal) in assay [4] (H69AR cells + 2 uM doxorubicin) was 2.32% (inactive). The results for the inhibition in assay [5] and in assay [6] were -3.6% (inactive) and 6% (inactive), respectively.
As to `CN(C)CCOC(c1ccccc1)c1ccccc1`, the viability in assay [1] was 78% (inactive); in assay [2], 86.9% (inactive); in assay [3], 87.6% (inactive); in assay [4] (setting [7]) it was 82.3%; in assay [4] (setting [8]), 87.6%. Moreover, the differential viability (reversal) in assay [4] (H69AR cells + 2 uM doxorubicin) is 5.28% (inactive). Moreover, the values for the inhibition in assay [5] and in assay [6] were -1.69% (inactive) and 2.5% (inactive), respectively.
Consider `Cc1cc(C)cc(-n2nnc(C(=O)NCc3ccc4c(c3)OCO4)c2N)c1`, for which the viability in assay [1] is 106% (inactive); in assay [2], 88.5% (inactive); in assay [3], 97.7% (inactive); in assay [4] (setting [7]) it was 104%; in assay [4] (setting [8]), 97.7%. Further, in assay [4] (H69AR cells + 2 uM doxorubicin), the differential viability (reversal) is -6.51% (inactive). Besides, the inhibition (as a rule, the change of the read-out against control, counted positive when it falls) is -5.19% (inactive) in assay [5] and 0% (inactive) in assay [6].
Take `CCOC(=O)c1cnc(SC2CC(=O)N(c3ccc(OC)c(OC)c3)C2=O)nc1N` (centres undefined): the viability in assay [1] was 121% (inactive); in assay [2], 101% (inactive); in assay [3], 111% (inactive); in assay [4] (setting [7]) it was 96.8%; in assay [4] (setting [8]), 111%. Further, the differential viability (reversal) in assay [4] (H69AR cells + 2 uM doxorubicin) was 14% (inactive). The inhibition in assay [5] was -0.55% (inactive); in assay [6], 1.13% (inactive).
`COCCn1nnnc1SCC(=O)N1CCCCC1`: the viability in assay [1] was 63% (inactive); in assay [2], 102% (inactive); in assay [3], 99.4% (inactive); in assay [4] (setting [7]) it was 97.4%; in assay [4] (setting [8]), 99.4%. The differential viability (reversal) in assay [4] (H69AR cells + 2 uM doxorubicin) was 1.98% (inactive). The inhibition in assay [5] is -5.34% (inactive); in assay [6] it was 4.18% (inactive).
With `O=C(C1CCN(C2CC(=O)N(c3ccc(F)cc3)C2=O)CC1)N1CCOCC1` (centres undefined), the viability in assay [1] was 106% (inactive); in assay [2], 105% (inactive); in assay [3], 101% (inactive); in assay [4] (setting [7]), 96.2%; in assay [4] (setting [8]), 101%. In addition, the differential viability (reversal) in assay [4] (H69AR cells + 2 uM doxorubicin) is 4.69% (inactive). Moreover, the inhibition in assay [5] is -1.43% (inactive); in assay [6] it was 4.43% (inactive).
As for `O=C(CCCOc1ccccc1)N1CCN(c2ccccn2)CC1`, the viability in assay [1] is 99% (inactive); in assay [2], 97.7% (inactive); in assay [3], 104% (inactive); in assay [4] (setting [7]), 97.8%; in assay [4] (setting [8]), 104%. Besides, in assay [4] (H69AR cells + 2 uM doxorubicin), the differential viability (reversal) is 5.88% (inactive). For the same molecule, the inhibition is -0.39% (inactive) in assay [5] and -5.74% (inactive) in assay [6].
Regarding `CCOC(=O)c1[nH]c2ccc(F)cc2c1NC(=O)C(C)N1CCc2cc(OC)c(OC)cc2C1` (centres undefined), the viability in assay [1] was 99% (inactive); in assay [2], 57.9% (inactive); in assay [3], 13.5% (active); in assay [4] (setting [7]), 68.7%; in assay [4] (setting [8]) it was 13.5%. Moreover, the differential viability (reversal) in assay [4] (H69AR cells + 2 uM doxorubicin) was -55.2% (inactive). Also, the inhibition in assay [5] is -3.42% (inactive); in assay [6], 7.87% (inactive).
With `Cc1ccc(-c2nnc(SCC(=O)N3c4ccccc4NC(=O)C3(C)C)n2N)cc1`, the viability in assay [1] is 65% (inactive); in assay [2], 105% (inactive); in assay [3], 98% (inactive); in assay [4] (setting [7]), 91.5%; in assay [4] (setting [8]), 98%. For the same molecule, the differential viability (reversal) in assay [4] (H69AR cells + 2 uM doxorubicin) was 6.49% (inactive). Further, the inhibition in assay [5] is -3.38% (inactive); in assay [6] it was 0.36% (inactive).
Take `CC(C)(C)NCC(O)c1cc(O)cc(O)c1` (centres undefined): the viability in assay [1] was 127% (inactive); in assay [2], 109% (inactive); in assay [3], 98.9% (inactive); in assay [4] (setting [7]), 91.4%; in assay [4] (setting [8]), 98.9%. Moreover, the differential viability (reversal) in assay [4] (H69AR cells + 2 uM doxorubicin) is 7.49% (inactive). The inhibition in assay [5] is -2.73% (inactive); in assay [6], 2.5% (inactive).
`CCOCCn1c(CN2CCC(Cc3ccccc3)CC2)nc2c1c(=O)n(C)c(=O)n2C`: the viability was 61% (inactive) in assay [1]; 89.7% (inactive) in assay [2]; 87.7% (inactive) in assay [3]; 58% in assay [4] (setting [7]); 87.7% in assay [4] (setting [8]). Moreover, the differential viability (reversal) in assay [4] (H69AR cells + 2 uM doxorubicin) is 29.8% (inactive). Further, the results for the inhibition in assay [5] and in assay [6] were -8.22% (inactive) and 3.55% (inactive), respectively.
With `CCOC(=O)C1CCN(C(C)=C2C(=O)c3ccccc3C2=O)CC1`, the viability in assay [1] is 98% (inactive); in assay [2] it was 110% (inactive); in assay [3] it was 105% (inactive); in assay [4] (setting [7]) it was 94.6%; in assay [4] (setting [8]), 105%. Also, in assay [4] (H69AR cells + 2 uM doxorubicin), the differential viability (reversal) is 10.4% (inactive). Moreover, the inhibition in assay [5] is -4.66% (inactive); in assay [6], 7.26% (inactive).
For the molecule `CCOc1ccc(-c2nc(N)ncc2-c2ccccc2)c(O)c1`, the viability in assay [1] is 136% (inactive); in assay [2] it was 95.3% (inactive); in assay [3], 65.3% (inactive); in assay [4] (setting [7]), 79.6%; in assay [4] (setting [8]) it was 65.3%. For the same molecule, the differential viability (reversal) in assay [4] (H69AR cells + 2 uM doxorubicin) was -14.3% (inactive). Further, the results for the inhibition in assay [5] and in assay [6] were -5.95% (inactive) and -8.1% (inactive), respectively.
For `Cc1cccc(N2CCN(C(=O)C3CCCN(S(=O)(=O)c4cnc[nH]4)C3)CC2C)c1` (centres undefined), the viability in assay [1] is 90% (inactive); in assay [2], 90.2% (inactive); in assay [3], 95.6% (inactive); in assay [4] (setting [7]) it was 88.7%; in assay [4] (setting [8]) it was 95.6%. Besides, in assay [4] (H69AR cells + 2 uM doxorubicin), the differential viability (reversal) was 6.94% (inactive). Further, the inhibition was -0.26% (inactive) in assay [5] and -0.98% (inactive) in assay [6].
As for `CN(C)C(=O)Oc1ccc[n+](C)c1`, the viability was 92% (inactive) in assay [1]; 102% (inactive) in assay [2]; 87% (inactive) in assay [3]; 81.6% in assay [4] (setting [7]); 87% in assay [4] (setting [8]). In addition, the differential viability (reversal) in assay [4] (H69AR cells + 2 uM doxorubicin) is 5.36% (inactive). The inhibition in assay [5] was -1.17% (inactive); in assay [6], -2.33% (inactive).
Regarding `Cc1ccc(Cl)c(Nc2ccccc2C(=O)O)c1Cl`, the viability was 135% (inactive) in assay [1]; 47.9% (inactive) in assay [2]; 91.3% (inactive) in assay [3]; 97.9% in assay [4] (setting [7]); 91.3% in assay [4] (setting [8]). The differential viability (reversal) in assay [4] (H69AR cells + 2 uM doxorubicin) was -6.54% (inactive). Moreover, the inhibition is -0.78% (inactive) in assay [5] and 4.67% (inactive) in assay [6].
Consider `Cc1cc(Cl)ccc1OCC(=O)Nn1c(C)ccc1C`, for which the viability in assay [1] was 68% (inactive); in assay [2], 101% (inactive); in assay [3] it was 94% (inactive); in assay [4] (setting [7]) it was 82.9%; in assay [4] (setting [8]), 94%. The differential viability (reversal) in assay [4] (H69AR cells + 2 uM doxorubicin) was 11.1% (inactive). Also, the inhibition is -1.37% (inactive) in assay [5] and -4.68% (inactive) in assay [6].
For the molecule `CN1[C@@H](CC(=O)c2ccccc2)CCC[C@H]1C[C@H](O)c1ccccc1`, the viability in assay [1] was 63% (inactive); in assay [2], 81.4% (inactive); in assay [3], 84.1% (inactive); in assay [4] (setting [7]) it was 88.7%; in assay [4] (setting [8]), 84.1%. In addition, the differential viability (reversal) in assay [4] (H69AR cells + 2 uM doxorubicin) was -4.62% (inactive). For the same molecule, the inhibition in assay [5] was 1.95% (inactive); in assay [6], 0.67% (inactive).
